Activity calls are given as the source filed them. The rule behind the calls is not given here.
Assays:
Casein kinase II = Casein kinase II (Homo sapiens, UniProt P19784+P67870+P68400); test: Inhibition of CK2; type: protein-complex assay
Jurkat [1] = test: Inhibition of cell viability in Jurkat T cells after 24 hrs by MTT method; type: functional, cell-based; settings: Homo sapiens
Summary of the method: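 Human Jurkat T-leukemia cells, grown in RPMI-1640 with 10% FCS, were resuspended at 10⁶ cells/mL in medium with 1% FCS. They were exposed to increasing compound concentrations for 24 h at 37 °C. Controls received DMSO (0.5% v/v), set as 100% viability. Viability was read by MTT. Values are means ± SEM of three separate experiments; DC50 was taken as the concentration halving viability.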

[2] = molecular target: Tyrosine-protein kinase CSK (Homo sapiens) (UniProt P41240); test: Inhibition of CSK at 10 uM relative to control
Summary of the method: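 Kinase selectivity panel: activity of each kinase measured with inhibitor at 10 μM. Residual activity is expressed as a percentage of a control run without inhibitor. Assays were linear with respect to time and enzyme concentration. Lyn, c-Fgr and Syk were purified from rat spleen. Golgi CK came from rat lactating mammary gland.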

[3] = molecular target: Casein kinase I (Homo sapiens) (UniProt Q9HCP0+P78368+P48730+P49674+P48729); test: Residual activity of CK1 at 10 uM relative to control
[4] = molecular target: Tyrosine-protein kinase Lyn (Homo sapiens) (UniProt P07948); test: Residual activity of Lyn at 10 uM relative to control
[5] = molecular target: Tyrosine-protein kinase SYK (Rattus norvegicus) (UniProt Q64725); test: Residual activity of Syk at 10 uM relative to control
[6] = molecular target: Ribosomal protein S6 kinase alpha-5 (Homo sapiens) (UniProt O75582); test: Residual activity of MSK1 at 10 uM relative to control
[7] = molecular target: MAP kinase-activated protein kinase 5 (Homo sapiens) (UniProt Q8IW41); test: Residual activity of PRAK at 10 uM relative to control
[8] = molecular target: Ribosomal protein S6 kinase beta-1 (Homo sapiens) (UniProt P23443); test: Residual activity of S6K1 at 10 uM relative to control
[9] = molecular target: Mitogen-activated protein kinase 12 (Homo sapiens) (UniProt P53778); test: Residual activity of SAPK3/p38gamma relative to control
[10] = molecular target: T1, Ribosomal protein S6 kinase alpha-1 (Homo sapiens, UniProt Q15418); test: Residual activity of MAPKAPK1a at 10 uM relative to control
T1 sequence (Q15418 whole entry): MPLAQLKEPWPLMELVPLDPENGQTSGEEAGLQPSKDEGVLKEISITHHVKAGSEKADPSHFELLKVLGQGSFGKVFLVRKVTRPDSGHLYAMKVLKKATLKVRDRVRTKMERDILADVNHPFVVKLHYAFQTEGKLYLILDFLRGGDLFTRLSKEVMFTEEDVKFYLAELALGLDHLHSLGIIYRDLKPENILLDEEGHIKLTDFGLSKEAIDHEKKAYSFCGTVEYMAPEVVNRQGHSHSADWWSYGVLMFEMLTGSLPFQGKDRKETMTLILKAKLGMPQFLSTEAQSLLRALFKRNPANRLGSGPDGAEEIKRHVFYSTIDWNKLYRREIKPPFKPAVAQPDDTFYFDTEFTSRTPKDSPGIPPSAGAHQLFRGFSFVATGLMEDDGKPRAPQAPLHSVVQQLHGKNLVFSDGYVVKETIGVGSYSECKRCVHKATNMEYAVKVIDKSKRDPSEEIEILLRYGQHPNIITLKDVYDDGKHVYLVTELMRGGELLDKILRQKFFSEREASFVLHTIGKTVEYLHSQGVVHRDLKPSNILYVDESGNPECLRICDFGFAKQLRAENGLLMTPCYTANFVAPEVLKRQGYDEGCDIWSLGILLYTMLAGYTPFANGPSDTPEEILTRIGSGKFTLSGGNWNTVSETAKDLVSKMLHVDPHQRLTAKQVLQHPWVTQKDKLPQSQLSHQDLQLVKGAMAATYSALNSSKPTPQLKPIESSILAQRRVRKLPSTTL

Homo sapiens [11] = species: Homo sapiens; test: Inhibition of phosphorylase kinase at 10 uM relative to control
[12] = molecular target: Mitogen-activated protein kinase 13 (Homo sapiens) (UniProt O15264); test: Residual activity of SAPK4/p38delta at 10 uM relative to control
[13] = molecular target: cAMP-dependent protein kinase (PKA) (Homo sapiens) (UniProt P22694+P17612+P22612); test: Inhibition of PKA at 10 uM relative to control; values are per cent of control
[14] = molecular target: Serine/threonine-protein kinase Sgk1 (Homo sapiens) (UniProt O00141); test: Inhibition of SGK at 10 uM relative to control; values are per cent of control
Serine/threonine-protein kinase Sgk1 (Homo sapiens), sequence (O00141 whole entry): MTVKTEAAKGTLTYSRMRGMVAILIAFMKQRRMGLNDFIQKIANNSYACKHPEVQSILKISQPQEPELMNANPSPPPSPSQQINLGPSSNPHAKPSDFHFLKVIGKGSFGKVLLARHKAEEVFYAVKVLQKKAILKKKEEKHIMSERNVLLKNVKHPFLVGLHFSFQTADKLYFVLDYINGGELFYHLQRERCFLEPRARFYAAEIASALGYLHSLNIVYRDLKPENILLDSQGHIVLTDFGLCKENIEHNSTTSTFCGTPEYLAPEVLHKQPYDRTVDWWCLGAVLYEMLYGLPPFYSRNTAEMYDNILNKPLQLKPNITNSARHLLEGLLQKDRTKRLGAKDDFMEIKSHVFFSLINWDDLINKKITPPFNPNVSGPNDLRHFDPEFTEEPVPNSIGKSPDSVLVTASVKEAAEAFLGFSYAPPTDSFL

[15] = molecular target: T2, Dual specificity mitogen-activated protein kinase kinase 1 (Homo sapiens, UniProt Q02750); test: Inhibition of MKK1 at 10 uM relative to control; values are per cent of control
T2 sequence (Q02750 whole entry): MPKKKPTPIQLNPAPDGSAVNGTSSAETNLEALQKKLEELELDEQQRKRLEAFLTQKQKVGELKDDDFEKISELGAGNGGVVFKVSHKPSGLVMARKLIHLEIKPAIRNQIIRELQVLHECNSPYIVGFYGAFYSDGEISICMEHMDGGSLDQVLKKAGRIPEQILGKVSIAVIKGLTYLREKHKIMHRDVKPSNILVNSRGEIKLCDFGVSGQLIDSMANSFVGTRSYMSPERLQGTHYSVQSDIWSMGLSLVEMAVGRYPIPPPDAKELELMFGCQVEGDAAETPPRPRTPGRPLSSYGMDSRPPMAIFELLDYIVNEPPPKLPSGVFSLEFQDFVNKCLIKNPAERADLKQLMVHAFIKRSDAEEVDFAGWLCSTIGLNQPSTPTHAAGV

[16] = molecular target: 3-phosphoinositide-dependent protein kinase 1 (Homo sapiens) (UniProt O15530); test: Inhibition of PDK1 at 10 uM relative to control; values are per cent of control
3-phosphoinositide-dependent protein kinase 1 (Homo sapiens), sequence (O15530 whole entry): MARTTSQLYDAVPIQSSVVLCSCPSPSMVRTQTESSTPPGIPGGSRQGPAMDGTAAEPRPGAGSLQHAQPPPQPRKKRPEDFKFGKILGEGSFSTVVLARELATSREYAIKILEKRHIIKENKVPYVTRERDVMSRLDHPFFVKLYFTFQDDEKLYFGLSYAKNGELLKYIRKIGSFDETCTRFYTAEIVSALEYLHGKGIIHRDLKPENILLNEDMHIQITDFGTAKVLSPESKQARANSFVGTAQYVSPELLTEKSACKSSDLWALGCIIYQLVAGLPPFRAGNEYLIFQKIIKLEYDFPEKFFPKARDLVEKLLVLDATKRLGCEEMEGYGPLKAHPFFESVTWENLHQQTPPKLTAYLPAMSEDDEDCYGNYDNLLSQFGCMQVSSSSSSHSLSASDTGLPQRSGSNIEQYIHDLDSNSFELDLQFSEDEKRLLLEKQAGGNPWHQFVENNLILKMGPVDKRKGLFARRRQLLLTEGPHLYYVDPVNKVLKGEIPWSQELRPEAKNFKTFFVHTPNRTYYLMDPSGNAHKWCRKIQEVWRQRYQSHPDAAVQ

[17] = molecular target: AMP-activated protein kinase (AMPK) alpha-1/beta-1/gamma-1 (Homo sapiens) (UniProt P54619+Q9Y478+Q13131); test: Inhibition of AMPK at 10 uM relative to control; values are per cent of control
Homo sapiens [18] = species: Homo sapiens; test: Inhibition of PP2A at 10 uM relative to control; values are per cent of control
[19] = molecular target: Rho-associated protein kinase 2 (Homo sapiens) (UniProt O75116); test: Inhibition of ROCK2 at 10 uM relative to control; values are per cent of control
Rho-associated protein kinase 2 (Homo sapiens), sequence (O75116 whole entry, looked up): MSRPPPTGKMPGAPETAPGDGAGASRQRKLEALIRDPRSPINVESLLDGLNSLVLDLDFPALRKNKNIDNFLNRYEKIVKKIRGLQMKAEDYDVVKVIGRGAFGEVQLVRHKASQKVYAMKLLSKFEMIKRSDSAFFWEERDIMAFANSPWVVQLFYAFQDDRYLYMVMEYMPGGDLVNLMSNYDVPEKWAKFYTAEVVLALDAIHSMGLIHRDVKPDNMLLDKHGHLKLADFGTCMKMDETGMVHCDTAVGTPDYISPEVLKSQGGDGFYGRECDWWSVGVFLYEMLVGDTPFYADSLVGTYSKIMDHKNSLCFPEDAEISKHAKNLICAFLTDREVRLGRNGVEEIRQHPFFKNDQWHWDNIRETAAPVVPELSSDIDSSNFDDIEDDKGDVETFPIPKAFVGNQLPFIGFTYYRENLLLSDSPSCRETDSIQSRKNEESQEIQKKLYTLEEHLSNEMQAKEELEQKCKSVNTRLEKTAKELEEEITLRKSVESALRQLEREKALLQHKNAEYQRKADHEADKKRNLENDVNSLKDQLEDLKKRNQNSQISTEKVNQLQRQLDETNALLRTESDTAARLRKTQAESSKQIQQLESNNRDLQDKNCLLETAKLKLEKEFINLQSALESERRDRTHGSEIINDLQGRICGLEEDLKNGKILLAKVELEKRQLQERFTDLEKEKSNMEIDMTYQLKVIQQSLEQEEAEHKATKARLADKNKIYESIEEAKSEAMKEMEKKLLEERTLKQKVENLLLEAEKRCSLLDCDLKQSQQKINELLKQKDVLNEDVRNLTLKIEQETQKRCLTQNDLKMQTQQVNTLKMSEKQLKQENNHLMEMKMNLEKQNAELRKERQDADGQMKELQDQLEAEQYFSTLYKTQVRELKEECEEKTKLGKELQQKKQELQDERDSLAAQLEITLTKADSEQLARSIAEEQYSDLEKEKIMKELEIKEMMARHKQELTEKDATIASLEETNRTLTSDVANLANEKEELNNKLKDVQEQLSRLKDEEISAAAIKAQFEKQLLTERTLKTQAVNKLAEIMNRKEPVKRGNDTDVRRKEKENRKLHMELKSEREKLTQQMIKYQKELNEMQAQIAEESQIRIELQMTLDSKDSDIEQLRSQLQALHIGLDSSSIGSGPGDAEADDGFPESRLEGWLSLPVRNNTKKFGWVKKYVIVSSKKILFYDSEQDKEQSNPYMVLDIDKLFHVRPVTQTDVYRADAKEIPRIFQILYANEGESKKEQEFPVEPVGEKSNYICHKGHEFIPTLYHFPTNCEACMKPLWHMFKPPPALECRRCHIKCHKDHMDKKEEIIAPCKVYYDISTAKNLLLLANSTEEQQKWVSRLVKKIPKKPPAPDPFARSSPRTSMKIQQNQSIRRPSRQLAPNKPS

[20] = molecular target: T3, Dual specificity tyrosine-phosphorylation-regulated kinase 1A (Homo sapiens, UniProt Q13627); test: Inhibition of DYRK1A at 10 uM relative to control; values are per cent of control
[21] = molecular target: Glycogen synthase kinase-3 beta (Homo sapiens) (UniProt P49841); test: Inhibition of GSKbeta at 10 uM relative to control; values are per cent of control
[22] = molecular target: Serine/threonine-protein kinase Chk1 (Homo sapiens) (UniProt O14757); test: Inhibition of at CHK1 at 10 uM relative to control; values are per cent of control
[23] = molecular target: MAP kinase-activated protein kinase 2 (Homo sapiens) (UniProt P49137); test: Inhibition of MAPKAPK2 at 10 uM relative to control; values are per cent of control
[24] = molecular target: Protein kinase C alpha type (Homo sapiens) (UniProt P17252); test: Inhibition of PKCalpha at 10 uM relative to control; values are per cent of control
[25] = molecular target: RAC-alpha serine/threonine-protein kinase (Homo sapiens) (UniProt P31749); test: Inhibition of PKBalpha at 10 uM relative to control; values are per cent of control
[26] = molecular target: Mitogen-activated protein kinase 1 (Homo sapiens) (UniProt P28482); test: Inhibition of MAPK2/ERK2 at 10 uM relative to control; values are per cent of control
[27] = molecular target: Mitogen-activated protein kinase 8 (Homo sapiens) (UniProt P45983); test: Inhibition of JNK/SAPK1c at 10 uM relative to control; values are per cent of control
Mitogen-activated protein kinase 8 (Homo sapiens), sequence (P45983 whole entry): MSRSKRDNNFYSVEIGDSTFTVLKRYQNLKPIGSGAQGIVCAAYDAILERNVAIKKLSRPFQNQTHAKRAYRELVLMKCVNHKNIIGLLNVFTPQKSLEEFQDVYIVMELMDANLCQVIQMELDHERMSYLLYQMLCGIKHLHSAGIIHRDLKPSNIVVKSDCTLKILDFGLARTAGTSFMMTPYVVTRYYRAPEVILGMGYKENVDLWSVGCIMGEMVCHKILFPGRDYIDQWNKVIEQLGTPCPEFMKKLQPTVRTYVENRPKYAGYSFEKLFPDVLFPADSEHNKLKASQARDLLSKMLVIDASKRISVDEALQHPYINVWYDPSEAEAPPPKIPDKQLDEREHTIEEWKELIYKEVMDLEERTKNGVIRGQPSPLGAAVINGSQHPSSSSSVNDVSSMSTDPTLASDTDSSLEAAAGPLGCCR

[28] = molecular target: Mitogen-activated protein kinase 14 (Homo sapiens) (UniProt Q16539); test: Inhibition of SAPK2a/p38 at 10 uM relative to control; values are per cent of control
[29] = molecular target: Mitogen-activated protein kinase 11 (Homo sapiens) (UniProt Q15759); test: Inhibition of SAPK2b/p38--beta-2 at 10 uM relative to control; values are per cent of control
Jurkat [30] = test: Induction of mitochondrial depolarization in Jurkat T cells up to 10 uM; type: functional, cell-based; settings: Homo sapiens
[31] = molecular target: T3, Dual specificity tyrosine-phosphorylation-regulated kinase 1A; test: Inhibition of DYRK1A
[32] = molecular target: T2, Dual specificity mitogen-activated protein kinase kinase 1; test: Inhibition of MKK1
[33] = molecular target: T1, Ribosomal protein S6 kinase alpha-1; test: Inhibition of MAPKAPK1a
[34] = molecular target: Serine/threonine-protein kinase Sgk1 (Homo sapiens, UniProt O00141); test: Inhibition of SGK
Serine/threonine-protein kinase Sgk1, sequence (O00141 whole entry): as the sequence (O00141 whole entry) above

[35] = molecular target: Cyclin-dependent kinase 2/cyclin A (Homo sapiens, UniProt P24941); test: Inhibition of CDK2/Cyclin A; type: protein-complex assay
Jurkat [36] = test: Induction of caspase activation assessed as PARP cleavage in Jurkat T cells; type: functional, cell-based; settings: Homo sapiens
Summary of the method: (§1)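 Jurkat T cells suspended at 10⁶ cells/mL in RPMI-1640 with 1% fetal calf serum, treated 14 h at 37 °C with 5 or 10 μM compound; untreated cells as control, 50 ng/mL anti-Fas as apoptotic control. Cells lysed in hypo-osmotic buffer; caspase activation read by Western blot as degradation of HS1 (full length and major fragment) and PARP.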

Jurkat [37] = test: Induction of caspase activation assessed as HS1 protein cleavage in Jurkat T cells; type: functional, cell-based; settings: Homo sapiens; summary of the method: as §1
[38] = molecular target: Tyrosine-protein kinase Lck (Homo sapiens) (UniProt P06239); test: Inhibition of Lck at 10 uM relative to control; values are per cent of control
[39] = molecular target: EKC/KEOPS complex subunit BUD32 (Saccharomyces cerevisiae S288c) (UniProt P53323); test: Inhibition of PiD261 at 10 uM relative to control; values are per cent of control

Casein kinase II, sequence (P67870 whole entry): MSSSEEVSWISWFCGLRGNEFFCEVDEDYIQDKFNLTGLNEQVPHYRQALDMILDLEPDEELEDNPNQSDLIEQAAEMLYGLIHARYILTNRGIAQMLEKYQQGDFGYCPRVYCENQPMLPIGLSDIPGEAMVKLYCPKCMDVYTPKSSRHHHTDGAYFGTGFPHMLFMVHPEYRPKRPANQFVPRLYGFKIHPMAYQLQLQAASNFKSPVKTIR
Casein kinase II, sequence (P68400 whole entry): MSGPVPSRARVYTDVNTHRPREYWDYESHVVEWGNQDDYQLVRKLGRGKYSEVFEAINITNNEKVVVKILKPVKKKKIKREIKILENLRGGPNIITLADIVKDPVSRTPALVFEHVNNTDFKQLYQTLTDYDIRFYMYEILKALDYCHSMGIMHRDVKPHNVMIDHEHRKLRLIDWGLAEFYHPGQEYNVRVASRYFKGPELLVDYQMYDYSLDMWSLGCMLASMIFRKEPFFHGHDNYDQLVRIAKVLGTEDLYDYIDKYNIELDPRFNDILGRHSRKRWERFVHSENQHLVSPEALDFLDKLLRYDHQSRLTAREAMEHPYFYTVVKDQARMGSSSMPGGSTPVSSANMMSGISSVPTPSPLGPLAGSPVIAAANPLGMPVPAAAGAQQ
Casein kinase II, sequence (P19784 whole entry): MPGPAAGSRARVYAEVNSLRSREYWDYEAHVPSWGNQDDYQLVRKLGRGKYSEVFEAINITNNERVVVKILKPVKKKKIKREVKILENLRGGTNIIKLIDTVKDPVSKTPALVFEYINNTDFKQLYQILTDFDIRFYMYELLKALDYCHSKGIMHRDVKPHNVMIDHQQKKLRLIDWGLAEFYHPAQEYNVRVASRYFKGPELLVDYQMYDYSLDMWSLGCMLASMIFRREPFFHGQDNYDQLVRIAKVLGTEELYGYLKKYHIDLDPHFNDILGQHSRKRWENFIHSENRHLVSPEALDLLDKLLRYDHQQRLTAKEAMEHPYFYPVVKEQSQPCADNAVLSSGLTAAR

O=[N+]([O-])c1ccc(CSc2nc3c(Br)c(Br)c(Br)c(Br)c3[nH]2)cc1
IC50 (Casein kinase II): 3480 nM

Brc1c(Br)c(Br)c2[nH]nnc2c1Br [TETRABROMOBENZOTRIAZOLE]
DC50 (Jurkat [1]): 17 µM | inhibition [2]: 101% | residual activity [3]: 91% | residual activity [4]: 99% | residual activity [5]: 102% | residual activity [6]: 111% | residual activity [7]: 87% | residual activity [8]: 89% | residual activity [9]: 89% | residual activity [10]: 90% | residual activity (Homo sapiens [11]): 49% | residual activity [12]: 99% | residual activity [13]: 90% | residual activity [14]: 97% | residual activity [15]: 94% | residual activity [16]: 97% | residual activity [17]: 96% | residual activity (Homo sapiens [18]): 117% | residual activity [19]: 91% | residual activity [20]: 22% | residual activity [21]: 64% | residual activity [22]: 101% | residual activity [23]: 108% | residual activity [24]: 102% | residual activity [25]: 91% | residual activity [26]: 111% | residual activity [27]: 93% | residual activity [28]: 107% | residual activity [29]: 103%

CC(C)Nc1nc2c(Br)c(Br)c(Br)c(Br)c2n1C
IC50 (Casein kinase II): 180 nM | Ki (Casein kinase II): 190 nM

C=CCn1c(Br)nc2c(Br)c(Br)c(Br)c(Br)c21
IC50 (Casein kinase II): 880 nM | Ki (Casein kinase II): 630 nM

CSc1nc2c(Br)c(Br)c(Br)c(Br)c2n1C
IC50 (Casein kinase II): 600 nM | Ki (Casein kinase II): 360 nM

CNc1nc2c(Br)c(Br)c(Br)c(Br)c2[nH]1
IC50 (Casein kinase II): 210 nM | Ki (Casein kinase II): 90 nM

Nc1nc2c(Br)c(Br)c(Br)c(Br)c2[nH]1
IC50 (Casein kinase II): 300 nM | Ki (Casein kinase II): 90 nM

CC(C)Nc1nc2c(Br)c(Br)c(Br)c(Br)c2[nH]1
IC50 (Casein kinase II): 160 nM | Ki (Casein kinase II): 60 nM

NC(=O)Cn1c(Br)nc2c(Br)c(Br)c(Br)c(Br)c21
IC50 (Casein kinase II): 1570 nM | Ki (Casein kinase II): 1900 nM

CN(C)c1nc2c(Br)c(Br)c(Br)c(Br)c2[nH]1
DC50 (Jurkat [1]): 2.7 µM | Activity (Jurkat [30]): inactive | IC50 [31]: 120 nM | IC50 [32]: 10.5 µM | IC50 [33]: 10.3 µM | IC50 [34]: 3.57 µM | IC50 [35]: 2380 nM | Activity (Jurkat [36]): Active | Activity (Jurkat [37]): Active | residual activity [3]: 87% | residual activity [4]: 91% | residual activity [5]: 103% | residual activity [6]: 73% | residual activity [7]: 77% | residual activity [8]: 65% | residual activity [9]: 88% | residual activity [10]: 52% | residual activity (Homo sapiens [11]): 41% | residual activity [12]: 109% | residual activity [13]: 80% | residual activity [14]: 29% | residual activity [38]: 104% | residual activity [15]: 53% | residual activity [16]: 112% | residual activity [17]: 73% | residual activity (Homo sapiens [18]): 67% | residual activity [19]: 69% | residual activity [39]: 97% | residual activity [20]: 2% | residual activity [21]: 103% | residual activity [22]: 81% | residual activity [23]: 101% | residual activity [24]: 95% | residual activity [25]: 96% | residual activity [26]: 77% | residual activity [27]: 97% | residual activity [28]: 85% | residual activity [29]: 65%

CC(O)CNc1nc2c(Br)c(Br)c(Br)c(Br)c2[nH]1 (stereo unspecified)
IC50 (Casein kinase II): 280 nM | Ki (Casein kinase II): 140 nM

Brc1nc2c(Br)c(Br)c(Br)c(Br)c2[nH]1
IC50 (Casein kinase II): 740 nM | Ki (Casein kinase II): 230 nM
